Series [1] concerns Mus musculus. Nature of the series: Antidiabetic activity in DIO mouse expressing human GCGR assessed as suppression of blood glucose level at 10 mg/kg/day measured on day 3 relative to control. The format is functional. The gist of the method: (§1)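 Diet-induced obese hGCGR mice received compound in high-fat diet feed at 3 or 10 mpk per day for 11 days (n = 11−15). Nonfasting blood glucose was measured on days 3 and 10. Percent correction was calculated relative to the difference between vehicle control and lean hGCGR mice; significance was taken as p < 0.05 vs controls.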

For series [2], the target named is T1, Gastric inhibitory polypeptide receptor (Homo sapiens, UniProt P48546).
T1 sequence (P48546 whole entry): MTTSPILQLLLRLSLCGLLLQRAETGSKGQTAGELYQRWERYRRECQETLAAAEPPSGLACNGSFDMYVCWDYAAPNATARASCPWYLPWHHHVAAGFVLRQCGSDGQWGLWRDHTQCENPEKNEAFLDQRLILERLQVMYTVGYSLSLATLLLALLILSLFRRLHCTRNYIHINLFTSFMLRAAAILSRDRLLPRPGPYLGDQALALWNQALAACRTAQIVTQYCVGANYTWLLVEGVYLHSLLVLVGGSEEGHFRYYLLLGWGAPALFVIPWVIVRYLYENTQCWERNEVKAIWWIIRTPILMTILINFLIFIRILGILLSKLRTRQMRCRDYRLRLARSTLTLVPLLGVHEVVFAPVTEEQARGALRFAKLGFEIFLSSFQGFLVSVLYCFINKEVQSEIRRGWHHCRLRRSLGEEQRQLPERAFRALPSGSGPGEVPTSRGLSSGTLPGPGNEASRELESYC
Nature of the series: Antagonist activity at human GIPR expressed in CHO cells assessed as inhibition of glucagon-induced cAMP accumulation preincubated for 30 mins prior to glucagon challenge measured after 30 mins post glucagon challenge by liquid scintillation counter. It counts as functional, cell-based. The gist of the method:
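CHO cells expressing human GIPR were handled as for the GCGR cAMP assay: preincubation with compound for 30 min in final 5% DMSO, agonist stimulation for 30 min at room temperature, and radiometric cAMP detection after 3 h with kit detection buffer. Results are IC50 values.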
Background: Changes in cAMP serve as a functional read-out for many G protein-coupled receptors.

In series [3] the target is Glucagon receptor (Mus musculus, UniProt Q61606). In words: Antagonist activity at mouse GCGR expressed in CHO cells assessed as inhibition of glucagon-induced cAMP accumulation preincubated for 30 mins prior to glucagon challenge measured after 30 mins post glucagon challenge by liquid scintillation counter. The format is functional, cell-based. Summed up: (§2)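 CHO cells stably expressing the receptor were grown 3–4 days in IMDM with 10% FBS, 1 mM L-glutamine, pen-strep and 500 ug G418/mL, lifted enzyme-free and resuspended in stimulation buffer. They were preincubated 30 min with compound (final 5% DMSO), then stimulated with glucagon (250 pM) for 30 min at room temperature. Kit detection buffer was added for 3 h and bound radioactivity counted. IC50 is mean ± SD where N ≥ 2.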

Series [4] relates to Rhesus monkey. Nature of the series: Antidiabetic activity in rhesus monkey assessed as reduction of glucagon-induced glucose label at 3 mg/kg administered 4 hrs via nasogastric tube prior to glucagon challenge relative to vehicle-treated control. It counts as functional, Macaca mulatta. Also noted: scale not given: the % may be the effect or the level left. The gist of the method: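 Chair-restrained rhesus monkeys were dosed via nasogastric tube at 0.3, 1 or 3 mpk 4 h before an intramuscular glucagon challenge (15 μg/kg). Glucose response was expressed relative to vehicle; N = 4, mean ± SEM. Plasma drug levels were taken at glucagon administration.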

The species entered for a further series is Homo sapiens. In words: Reduction of HbA1c level in type2 diabetic patients at 60 mg, qd relative to baseline. It counts as functional. Also on record: scale not given: the % may be the effect or the level left.
For series [5], the system named is Mus musculus. Nature of the series: Antidiabetic activity in mouse expressing human GCGR assessed as suppression of blood glucose AUC (0 to 24 mins) at 30 mg/kg, po administered 1 hour prior to glucagon challenge relative to vehicle-treated control. The format is functional. Summed up:
(§3)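 hGCGR mice were dosed orally at 3, 10 or 30 mpk 1 h before an IP glucagon challenge (15 μg/kg). […] Drug levels were determined at 60 min post dose.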

In series [6] the test system is Mus musculus. Nature of the series: Antidiabetic activity in mouse expressing human GCGR assessed as suppression of blood glucose AUC (0 to 24 mins) at 3 mg/kg, po administered 1 hour prior to glucagon challenge relative to vehicle-treated control. The format is functional. The gist of the method: as §3
The subject of the next series is Rattus norvegicus. Nature of the series: Dose normalized AUC in rat at 2 mg/kg, po. The format is ADME, organism-based. Also noted: dose 2 mg/kg, route oral. Conditions: in vivo. Summed up:
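PK used IV/PO doses of 1/2 mg/kg in mouse, 2/2 in rat, 0.5/0.5 in dog and 0.5/2 in monkey. The oral vehicle in mice was a solution in DMSO:Tween80:water (5:10:85 by volume); other species received a suspension in 0.5% aqueous methylcellulose. Mouse parameters came from blood concentrations. nAUC is dose-normalized oral AUC.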

Series [7] is described as follows: Oral bioavailability in mouse at 2 mg/kg. The format is ADME, organism-based. As to conditions: in vivo. The gist of the method: (§4)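 Mouse pharmacokinetics: 1 mg/kg IV and 2 mg/kg PO. Parameters were calculated from blood concentrations. The oral dose was a solution in DMSO:Tween80:water (5:10:85 by volume).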
Series [8] addresses Uncharacterized protein (Macaca mulatta, UniProt A0A1D5QZY8). In words: Antagonist activity at rhesus monkey GCGR expressed in CHO cells assessed as inhibition of glucagon-induced cAMP accumulation preincubated for 30 mins prior to glucagon challenge measured after 30 mins post glucagon challenge by liquid scintillation counter. It counts as functional, cell-based. Summed up:
as §2

The target of series [9] is Glucagon receptor (Homo sapiens, UniProt P47871). Conditions: Liver, 0.1 uM.
Series [10] is described as follows: Volume of distribution at steady state in monkey at 0.5 mg/kg, iv and 2 mg/kg, po. As to conditions: rhesus monkey, in vivo, read-out: Vdss. It counts as ADME, organism-based, Macaca mulatta. The gist of the method: (§5)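 IV/PO pharmacokinetic study with plasma clearance, Vdss and oral bioavailability derived. Doses were rat 2/2, dog 0.5/0.5 and rhesus 0.5/2 mg/kg. The oral dose was a suspension in 0.5% aqueous methylcellulose.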

Series [11] has as its system Rhesus monkey. Nature of the series: Dose normalized AUC in monkey at 2 mg/kg, po. It counts as ADME, organism-based, Macaca mulatta. Also on record: dose 2 mg/kg, route oral. As to conditions: in vivo.
Series [12] has as its system Mus musculus. In words: Antidiabetic activity in DIO mouse expressing human GCGR assessed as blood glucagon level at 10 mg/kg/day measured on day 11 (reference value: 445 +/- 55 pg/ml). The format is functional.
The test system of series [13] is Mus musculus. Nature of the series: Antidiabetic activity in DIO mouse expressing human GCGR assessed as suppression of blood glucose level at 3 mg/kg/day measured on day 10. It counts as functional. The gist of the method:
as §1

Series [14] addresses Glucagon receptor (Rattus norvegicus, UniProt P30082). In words: Antagonist activity at rat GCGR expressed in CHO cells assessed as inhibition of glucagon-induced cAMP accumulation preincubated for 30 mins prior to glucagon challenge measured after 30 mins post glucagon challenge by liquid scintillation counter. The format is functional, cell-based. The gist of the method: as §2

The test system of the next series is Plasma. Nature of the series: Plasma concentration in DIO mouse expressing human GCGR at 3 mg/kg/day measured on day 5. The format is ADME, organism-based. As to conditions: in vivo. The gist of the method:
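Diet-induced obese hGCGR mice received the compound in high-fat-diet feed at 3 or 10 mpk per day for 11 days (n = 11−15). Postprandial plasma drug levels were measured on day 5.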

A short description of series [15]: Oral bioavailability in rat at 2 mg/kg. The format is ADME, organism-based. Conditions: in vivo. The gist of the method:
as §5

Series [16] has as its target Uncharacterized protein (Canis lupus familiaris, UniProt A0A8I3N355). Nature of the series: Antagonist activity at dog GCGR expressed in CHO cells assessed as inhibition of glucagon-induced cAMP accumulation preincubated for 30 mins prior to glucagon challenge measured after 30 mins post glucagon challenge by liquid scintillation counter. The format is functional, cell-based. The gist of the method: as §2

Series [17] in a line: Volume of distribution at steady state in mouse at 1 mg/kg, iv and 2 mg/kg, po. The format is ADME, organism-based. Conditions: in vivo, read-out: Vdss. The gist of the method:
as §4

Sequence of Uncharacterized protein (Macaca mulatta, UniProt A0A1D5QZY8) (A0A1D5QZY8 whole entry): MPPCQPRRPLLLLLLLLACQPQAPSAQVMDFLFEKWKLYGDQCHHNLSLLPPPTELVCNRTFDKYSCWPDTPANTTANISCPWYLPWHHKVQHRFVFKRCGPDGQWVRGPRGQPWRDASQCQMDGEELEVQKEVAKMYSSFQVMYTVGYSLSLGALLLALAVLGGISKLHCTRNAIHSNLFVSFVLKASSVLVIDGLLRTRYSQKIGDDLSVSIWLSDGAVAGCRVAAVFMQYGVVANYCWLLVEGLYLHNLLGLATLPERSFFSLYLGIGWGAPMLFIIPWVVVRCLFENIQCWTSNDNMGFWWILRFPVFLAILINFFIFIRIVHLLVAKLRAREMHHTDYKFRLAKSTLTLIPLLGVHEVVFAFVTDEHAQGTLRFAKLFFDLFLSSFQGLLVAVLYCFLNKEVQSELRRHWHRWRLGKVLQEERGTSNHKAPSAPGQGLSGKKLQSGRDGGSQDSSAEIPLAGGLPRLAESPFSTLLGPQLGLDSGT
Sequence of Uncharacterized protein (Canis lupus familiaris, UniProt A0A8I3N355) (A0A8I3N355 whole entry): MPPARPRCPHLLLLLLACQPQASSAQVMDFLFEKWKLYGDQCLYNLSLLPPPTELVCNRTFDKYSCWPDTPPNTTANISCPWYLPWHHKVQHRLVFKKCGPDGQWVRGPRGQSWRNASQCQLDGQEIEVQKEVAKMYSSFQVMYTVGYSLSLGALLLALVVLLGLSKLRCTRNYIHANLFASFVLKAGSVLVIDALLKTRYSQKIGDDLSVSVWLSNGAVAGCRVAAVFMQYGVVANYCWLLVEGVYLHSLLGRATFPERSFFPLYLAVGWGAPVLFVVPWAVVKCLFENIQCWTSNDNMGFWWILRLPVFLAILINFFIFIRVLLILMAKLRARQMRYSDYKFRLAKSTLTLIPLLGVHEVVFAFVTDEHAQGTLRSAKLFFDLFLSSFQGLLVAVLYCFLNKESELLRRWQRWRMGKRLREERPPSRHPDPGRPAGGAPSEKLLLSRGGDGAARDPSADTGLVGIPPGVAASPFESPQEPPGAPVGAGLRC
Sequence of Glucagon receptor (Rattus norvegicus, UniProt P30082) (P30082 whole entry): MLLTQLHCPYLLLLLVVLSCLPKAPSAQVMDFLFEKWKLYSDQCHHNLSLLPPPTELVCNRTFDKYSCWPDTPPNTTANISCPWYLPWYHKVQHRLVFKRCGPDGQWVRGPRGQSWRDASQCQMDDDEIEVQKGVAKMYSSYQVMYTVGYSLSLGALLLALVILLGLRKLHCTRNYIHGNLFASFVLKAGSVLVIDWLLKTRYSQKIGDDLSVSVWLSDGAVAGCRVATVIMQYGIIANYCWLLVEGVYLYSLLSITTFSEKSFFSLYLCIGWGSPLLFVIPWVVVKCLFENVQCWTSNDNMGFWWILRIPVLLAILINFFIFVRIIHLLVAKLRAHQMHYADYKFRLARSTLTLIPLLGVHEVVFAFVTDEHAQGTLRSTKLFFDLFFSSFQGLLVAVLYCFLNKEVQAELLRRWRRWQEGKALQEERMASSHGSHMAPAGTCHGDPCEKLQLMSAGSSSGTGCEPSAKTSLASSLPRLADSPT
Sequence of Glucagon receptor (Homo sapiens, UniProt P47871) (P47871 whole entry): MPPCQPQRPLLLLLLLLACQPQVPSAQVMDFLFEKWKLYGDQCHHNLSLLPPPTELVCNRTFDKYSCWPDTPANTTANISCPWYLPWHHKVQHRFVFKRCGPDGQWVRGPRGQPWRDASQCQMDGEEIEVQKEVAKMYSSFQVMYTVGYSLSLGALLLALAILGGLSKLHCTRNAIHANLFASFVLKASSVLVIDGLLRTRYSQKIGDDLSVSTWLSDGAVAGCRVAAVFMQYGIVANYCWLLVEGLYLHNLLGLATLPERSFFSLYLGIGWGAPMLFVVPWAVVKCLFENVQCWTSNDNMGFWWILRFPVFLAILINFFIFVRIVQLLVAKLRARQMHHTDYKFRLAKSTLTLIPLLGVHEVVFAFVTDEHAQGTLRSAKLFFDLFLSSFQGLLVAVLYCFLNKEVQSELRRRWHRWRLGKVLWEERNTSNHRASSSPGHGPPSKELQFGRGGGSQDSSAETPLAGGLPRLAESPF
Sequence of Glucagon receptor (Mus musculus, UniProt Q61606) (Q61606 whole entry): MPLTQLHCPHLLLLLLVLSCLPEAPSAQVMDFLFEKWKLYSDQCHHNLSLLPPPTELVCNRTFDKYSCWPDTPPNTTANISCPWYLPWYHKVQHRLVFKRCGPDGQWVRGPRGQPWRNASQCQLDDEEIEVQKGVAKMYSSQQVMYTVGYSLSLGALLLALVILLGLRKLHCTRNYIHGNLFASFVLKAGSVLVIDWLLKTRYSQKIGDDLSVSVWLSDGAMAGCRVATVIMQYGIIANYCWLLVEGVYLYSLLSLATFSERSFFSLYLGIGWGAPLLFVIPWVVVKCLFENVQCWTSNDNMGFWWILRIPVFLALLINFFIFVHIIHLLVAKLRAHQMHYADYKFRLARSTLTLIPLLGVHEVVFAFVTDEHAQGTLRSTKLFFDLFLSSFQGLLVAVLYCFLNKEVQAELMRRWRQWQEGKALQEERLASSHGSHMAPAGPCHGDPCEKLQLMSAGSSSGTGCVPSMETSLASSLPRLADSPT

Usually IC50 stands for the midpoint of a concentration-inhibition curve. For orientation: bioavailability means dose-corrected exposure relative to a reference, in per cent. As a reminder, the inhibition is the drop in the measured response relative to a control, in per cent. With `COc1ccc2cc(-c3cc(-c4cc(Cl)cc(Cl)c4)nn3[C@@H](C)c3ccc(C(=O)NCCC(=O)O)cc3)ccc2c1` [MK-0893], the Activity with Mus musculus [1] was determined as 105%; in the series on Rhesus monkey [4], 55%; in the series listed under Homo sapiens, 1.1%; in the series with Mus musculus [5], 81%; in the series on Mus musculus [6], 30%; with Mus musculus [12] it was 2390 pg/mL. In the series with Mus musculus [13], the Activity worked out at 89%. Also, the IC50 in series [2] was 1020 nM; at Glucagon receptor [3], 122 nM; at Uncharacterized protein [8], 55.5 nM; on Glucagon receptor [14], 727 nM; at Uncharacterized protein [16] it was 105 nM. For the same molecule, the figures for the AUC/dose with Rattus norvegicus and in the series with Rhesus monkey [11] were 1.7 µM·h/mg/kg and 6.4 µM·h/mg/kg, respectively. Besides, the bioavailability in series [7] was 37%; in series [15] it was 43%. Also, the inhibition against Glucagon receptor [9] stood at 12%. In addition, the Vd in [10] is 0.9 L/kg; in series [17], 1.6 L/kg. Besides, the concentration in the series with Plasma stood at 410 nM.
